Measured values: ChEMBL document CHEMBL1152768, “4-Benzyloxy-gamma-sultone derivatives: discovery of a novel family of non-nucleoside inhibitors of human cytomegalovirus and varicella zoster virus” (J Med Chem, 2009)
pEC50: −log10 of the molar value.

Assays:
[1] = Cytotoxicity against human HEL cells assessed as morphological alteration after 3 days; type: cell-based
Procedure, shortened: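 HEL cultures were examined under the microscope. MCC was recorded as the compound concentration causing a microscopically detectable alteration of normal cell morphology.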

Human alphaherpesvirus 3 [2] = assay: Antiviral activity against thymidine kinase deficient Varicella zoster virus 07/1 infected in human HEL cells assessed reduction in viral plaque formation; type: functional, organism-based; conditions: Human alphaherpesvirus 3, HEL
Procedure, shortened: (§1)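 Confluent HEL cell monolayers were inoculated with VZV at 20 PFU per well. Residual virus was removed after 2 h, and compound was added at varying concentrations, in duplicate.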

Human betaherpesvirus 5 [3] = assay: Antiviral activity against HCMV AD169 infected in human HEL cells assessed inhibition of virus-induced cytopathicity after 7 days postinfection; type: functional, organism-based; conditions: Human betaherpesvirus 5, AD169, HEL, 168 h
Procedure, shortened: (§2)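 HEL fibroblasts were infected at 100 PFU. After 2 h, residual virus was removed and medium with test compound was added at several concentrations, in duplicate. Cells were incubated 7 days at 37 °C, fixed with ethanol and stained with Giemsa.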

Human alphaherpesvirus 3 [4] = assay: Antiviral activity against thymidine kinase expressing Varicella zoster virus Oka infected in human HEL cells assessed reduction in viral plaque formation; type: functional, organism-based; conditions: Human alphaherpesvirus 3, Oka; procedure, shortened: as §1
Human betaherpesvirus 5 [5] = assay: Antiviral activity against HCMV Davis infected in human HEL cells assessed inhibition of virus-induced cytopathicity after 7 days postinfection; type: functional, organism-based; conditions: Human betaherpesvirus 5, Davis, 168 h; procedure, shortened: as §2
[6] = Cytotoxicity against human HEL cells assessed as reduction of growth after 3 days; type: cell-based
Procedure, shortened: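 HEL cells were seeded at 5 × 10³ cells/well and grown 24 h before compound was added at different concentrations. After 3 days at 37 °C, cells were counted with a Coulter counter. CC50, the concentration halving growth relative to untreated controls, was read from plots of cell number (% of control) against concentration.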

Human betaherpesvirus 5 [7] = assay: Antiviral activity against wild type HCMV AD169 infected in HEL cells assessed as inhibition of virus-induced cytopathicity; type: functional, organism-based; conditions: Human betaherpesvirus 5, AD169, HEL
Procedure, shortened: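 HEL fibroblast cultures infected at 100 PFU input. After 2 h, residual virus was removed and compound-containing medium was added at varying concentrations, in duplicate. Cells were incubated 7 days at 37 °C, ethanol-fixed and Giemsa-stained, and cytopathicity was scored microscopically.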

SMILES	pEC50 (Human alphaherpesvirus 3 [2])	pEC50 (Human betaherpesvirus 5 [3])	pEC50 (Human alphaherpesvirus 3 [4])	pEC50 (Human betaherpesvirus 5 [5])	MCC at 72 h [1] [µM]	CC50 at 72 h [6] [µM]	pEC50 (Human betaherpesvirus 5 [7])
CCC1(Cc2ccccc2)OS(=O)(=O)CC1=O (configuration not stated)	4.98	< 3.40	5.00	3.40	> 100	200	
CCC1(Cc2ccccc2)OS(=O)(=O)C=C1OCC#N (racemic)	3.70	< 4.10	3.70	3.63	> 400	> 200	
Nc1nc2c(ncn2COCCO)c(=O)[nH]1 [ACYCLOVIR]	4.14		5.96		> 200	733	4.82
CCC1(Cc2ccccc2)OS(=O)(=O)C=C1OCC(=O)OC (racemic)	< 3.40	< 3.40	< 3.40	< 3.40	> 400	> 200	
CCC1(Cc2ccccc2)OS(=O)(=O)C=C1OCCCCCCc1ccccc1 (racemic)	5.08	> 5.49	5.06	5.19	≥ 20	< 200	
CCC1(Cc2ccccc2)OS(=O)(=O)C=C1OCC=C(C)C (racemic)	4.28	< 4.10	4.23	< 4.10	400	112	
CCC1(Cc2ccccc2)OS(=O)(=O)C=C1OS(=O)(=O)c1ccc(C)cc1 (racemic)	< 4.10	< 4.10	< 4.10	< 4.10	400	109	
C=CCOC1=CS(=O)(=O)OC1(CC)Cc1ccccc1 (racemic)	< 4.80	< 3.40	< 4.80	< 3.40	80	> 200	
O=c1[nH]c(=O)n([C@H]2C[C@H](O)[C@@H](CO)O2)cc1/C=C/Br [BRIVUDINE]	3.85		7.82		> 150	600	
CCC1(Cc2ccccc2)OS(=O)(=O)C=C1OCC1CCCCC1 (racemic)	5.15	< 3.70	4.70	< 3.70	≥ 200	> 200	
CCC1(Cc2ccccc2)OS(=O)(=O)C=C1OC (racemic)	3.55	< 3.40	3.77	< 3.40	> 400	> 200	
CCC1(Cc2ccccc2)OS(=O)(=O)C=C1NCc1ccccc1 (configuration not stated)	4.49	< 4.10	4.43	< 4.10	≥ 80	92	
CCC1(Cc2ccccc2)OS(=O)(=O)C=C1OC(c1ccccc1)c1ccccc1 (racemic)	< 4.10	< 3.40	< 4.10	< 3.40	≥ 80	> 200	

Second part, led by results:

pEC50 (Human alphaherpesvirus 3 [2])	pEC50 (Human betaherpesvirus 5 [3])	pEC50 (Human alphaherpesvirus 3 [4])	pEC50 (Human betaherpesvirus 5 [5])	SMILES	MCC at 72 h [1] [µM]	CC50 at 72 h [6] [µM]	pEC50 (Human betaherpesvirus 5 [7])
< 5.49	5.19	< 5.49	5.14	CCC1(Cc2ccccc2)OS(=O)(=O)C=C1OCc1ccc(Cl)c(Cl)c1 (racemic)	≥ 20	36.7	
< 4.10	< 3.40	< 4.10	< 3.40	CC(C)CC1(Cc2ccccc2)OS(=O)(=O)C=C1OCc1ccccc1 (racemic)	≥ 80	102	
< 3.40	< 3.40	< 4.10	< 3.40	CCCC1(Cc2ccccc2)OS(=O)(=O)C=C1OCc1ccccc1 (racemic)	≥ 400	200	
5.17	4.92	5.11	5.10	CCC1(Cc2ccccc2)OS(=O)(=O)C=C1OCc1ccc(C(F)(F)F)cc1 (racemic)	≥ 16	99	
< 4.80	< 3.40	< 4.10	< 3.40	CC(C)C1(Cc2ccccc2)OS(=O)(=O)C=C1OCc1ccccc1 (racemic)	≥ 80	200	
5.19	5.05	< 5.49	5.06	CCC1(Cc2ccccc2)OS(=O)(=O)C=C1OCCCc1ccccc1 (racemic)	≥ 20	133	
5.20	5.00	5.08	5.22	CCC1(Cc2ccccc2)OS(=O)(=O)C=C1OCc1ccc(Br)cc1 (racemic)	80	171	
4.27	< 3.40	4.10	< 4.10	CCC1(Cc2ccccc2)OS(=O)(=O)C=C1OCc1ccc([N+](=O)[O-])cc1 (racemic)	≥ 80	< 200	
< 4.70	< 5.49	5.21	5.11	CCC1(Cc2ccccc2)OS(=O)(=O)C=C1OCCCCc1ccccc1 (racemic)	≥ 20	99	
< 3.40	< 3.40	< 3.40	3.75	CCC1(Cc2ccccc2)OS(=O)(=O)C=C1OC(=O)c1ccccc1 (racemic)	> 400	> 200	
< 3.40	< 3.70	3.51	< 3.70	CC1(Cc2ccccc2)OS(=O)(=O)C=C1OCc1ccccc1 (racemic)	> 400	68	
3.81	< 3.40	3.76	3.63	CCC1(CC)OS(=O)(=O)C=C1OCc1ccccc1	> 400	200	
5.17	< 4.80	5.14	5.10	CCC1(Cc2ccccc2)OS(=O)(=O)C=C1OCc1cccc(Cl)c1 (racemic)	≥ 20	50	
< 4.10	< 4.10	< 4.10	< 3.40	CC1(C(c2ccccc2)c2ccccc2)OS(=O)(=O)C=C1OCc1ccccc1 (racemic)	≥ 400	200	
5.14	4.70	5.19	≤ 5.30	CCC1(Cc2ccccc2)OS(=O)(=O)C=C1OCc1ccc(C(C)(C)C)cc1 (racemic)	≥ 400	200	
< 4.80	< 3.40	4.10	< 4.10	O=S1(=O)C=C(OCc2ccccc2)C2(CCc3ccccc3C2)O1 (racemic)	≥ 80	131	
5.23	5.14	5.19	5.23	CCC1(Cc2ccccc2)OS(=O)(=O)C=C1OCc1ccc(C)cc1 (racemic)	≥ 16	41.5	
